# Source: PubChem
# Statin myotox sup: suppressors of simvastatin-induced myotoxicity in C2C12 myotubes. ATP luminescence, 48 h; scaled: DMSO 0, geranylgeraniol control 100. rescue of ATP level, % at 7.49 µM. 330,000 tested, 0.78% active;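 active = mean ATP rescue above about 67%, or every replicate alone reaching that limit, limit read from the data, passing the limit was not always enough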;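 also: myotubes were challenged with 10 µM simvastatin during compound exposure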
# S100A4 MyoIIA: blocks human S100A4 binding to myosin IIA peptide | S100A4/TAMRA-MyoIIA peptide fluorescence polarization | inhibition, % at 10.7 µM | AID 652163 | 360,000 tested, 0.14% active;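 active = mean inhibition of at least 70% across replicates, with every replicate also reaching that level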
# Target sequence (P26447 whole entry, looked up): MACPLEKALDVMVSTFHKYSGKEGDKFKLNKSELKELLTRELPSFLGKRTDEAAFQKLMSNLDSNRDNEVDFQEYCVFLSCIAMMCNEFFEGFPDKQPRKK
#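 Material: S100A4 monomer (human). Medium: Calcium-containing HEPES buffer, pH 7.2. Probe or stimulus: labelled myosin peptide probe, 5 nM. Compound dosing: one concentration per compound. Timing: polarization read 5 min after assay mix addition, stable 5–60 min. Benchmarks: DMSO as neutral control, TFP as positive control.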
# CAL PDZ FP-1: CAL PDZ (human) peptide binding inhibition; purified CAL PDZ, TMR-peptide fluorescence polarization, 1 h; inhibition, % at 24.9 µM; 300,000 tested, 0.92% active;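 active = mean inhibition of at least 30% with at least half of replicates also reaching 30%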;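 also: 0% = DMSO neutral control and 100% = excess unlabeled competitor peptide PRC23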
# dFosB activator: enhances mouse delta FosB homodimer DNA binding; purified delta FosB, TAMRA-CDK5 oligo fluorescence polarization; percent of positive-control signal above neutral wells; 340,000 tested, 0.99% active; P13346; activation, % at 25 µM; AID 493131;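 active = mean activation above about 17%, with every replicate also reaching it, limit read from the data, passing the limit was not always enough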
# Target sequence (P13346 whole entry, looked up): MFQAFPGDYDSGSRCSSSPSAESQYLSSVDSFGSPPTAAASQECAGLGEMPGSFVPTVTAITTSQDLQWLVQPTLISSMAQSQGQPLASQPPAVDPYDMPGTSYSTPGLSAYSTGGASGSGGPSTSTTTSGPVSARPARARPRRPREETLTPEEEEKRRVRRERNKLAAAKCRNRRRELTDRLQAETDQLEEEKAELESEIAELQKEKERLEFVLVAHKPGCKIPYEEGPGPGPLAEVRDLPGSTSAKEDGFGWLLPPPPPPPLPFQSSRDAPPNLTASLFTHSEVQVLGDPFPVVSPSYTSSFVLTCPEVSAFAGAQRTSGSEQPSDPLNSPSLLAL
# CDK5 p35 inh: blocks human CDK5/p35 kinase activity; inhibition, % at 10 µM; Q00535+Q15078; 330,000 tested, 0.01% active; Recombinant CDK5/p35, ADP-Glo luminescence, 60 min;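 active = highest replicate inhibition of at least 50% and at least 75% of replicates reaching 50%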;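 also: plate controls were DMSO neutral control for no effect and GW8510 at 10 µM for full effect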
# CAL PDZ FP-2: blocks peptide binding to human CAL PDZ domain | 330,000 tested, 0.02% active | purified CAL PDZ, TMR-peptide fluorescence polarization, 1 h | AID 504414 | inhibition, % at 20 µM;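 active = highest replicate inhibition of at least 40%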;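 also: plate controls were DMSO neutral control wells for no effect and unlabeled competitor peptide control wells for full effect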
#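 Material – purified CerCALP PDZ construct · Detection – FP readout, S and P plane fluorescence · Measure – percent inhibition from loss of millipolarization · Controls – unlabelled peptide for full inhibition, DMSO wells as neutral · Probe or stimulus – TMR-labelled reporter peptide T*-PRC34 bound in PDZ groove · Times – 1 h at RT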
# Active calls of the source: *; · = no result given. A selection: hits, their analogues and other compounds. The true share with any hit is near 2%.
SMILES,Statin myotox sup,S100A4 MyoIIA,CAL PDZ FP-1,dFosB activator,CDK5 p35 inh,CAL PDZ FP-2
COc1ccc(OC)c(/C=C2\NC(=O)NC2=O)c1,-1,2,45*,2,-1,-3
COc1cccc(/C=N\NC(=O)c2cc(OCC(F)(F)F)ccc2OCC(F)(F)F)c1,124*,·,-3,-12,-1,0
Cc1cc(C)c2[nH]c(C(=O)N3CCC(n4nccc4NC(=O)C4CC4)CC3)c(C)c2c1,·,-4,·,-9,0,0
C(=N\n1cnnc1)/c1cn(Cc2ccccc2)c2ccccc12,31,·,-3,-5,-1,-4
O=C(COC(=O)c1cc(S(=O)(=O)N2CCOCC2)ccc1Cl)Nc1ccc2c(c1)OCO2,6,·,79*,0,-1,-2
COc1ccc(NS(=O)(=O)c2ccc3oc(=S)[nH]c3c2)cc1,·,0,31*,0,2,-1
c1coc(CNc2nc(N3CCCCC3)nc3ccccc23)c1,-28,·,-1,-8,0,-3
CNC[C@H](Cc1ccccc1)NC[C@@H](Cc1cccc2ccccc12)NCCc1ccc(C)cc1,1,-1,5,30*,1,-6
C[C@H](CO)N1C[C@H](C)[C@H](CN(C)Cc2ccccc2)Oc2ccc(NS(=O)(=O)c3ccccc3)cc2CC1=O,18,87*,·,·,·,·
O=C(NCCCN1CCOCC1)/C(=C/c1ccc(-c2cccc([N+](=O)[O-])c2)o1)NC(=O)c1ccccc1,-14,-3,·,·,·,·
O=Nc1c2ccc[nH]c-2c2ccc([N+](=O)[O-])cc12,·,-3,0,14,-1,-4
COc1ccc(C(N)CCc2ccc(C)o2)cc1 (stereo unspecified),137*,·,0,-2,1,0
O=C1Nc2ccccc2/C1=C/c1ccc([N+](=O)[O-])cc1,·,-2,-6,-10,1,-2
Cc1ccc(S(=O)(=O)Nc2ccc3c(c2)C(=O)N([C@H](C)CO)C[C@@H](C)[C@H](CN(C)S(=O)(=O)c2ccc(F)cc2)O3)cc1,-3,10,·,·,·,·
COC(=O)C(Cc1ccc(OC(=O)c2ccc(Cl)cc2)cc1)N1Cc2ccccc2C1=O (stereo unspecified),84*,·,1,-6,1,-1
CCc1ccc(NC(=O)C2CCCN(S(=O)(=O)c3ccc4c(c3)CCCN4C(C)=O)C2)cc1 (stereo unspecified),12,1,·,2,1,-1
CCOC(=O)c1cnc(SCC(=O)Nc2ccc(N3CCOCC3)c(Cl)c2)nc1N,1,·,·,-4,2,-3
CC1(C)CC(NC(=O)CC2CCCCC2)CC(C)(C)N1,-2,·,-6,0,-1,0
CC(C)C(NC(=O)C12CC3CC(CC(C3)C1)C2)C(=O)O (stereo unspecified),-3,·,2,8,-1,0
O=C(Nc1cccc(Cl)c1)N[C@H]1CC[C@H](CCNC(=O)C2CCCC2)O[C@@H]1CO,1,1,·,·,·,·
COc1ccc(-c2noc(-c3ccccc3C(=O)Nc3cccnc3)n2)cc1,103*,·,9,-14,0,-2
COC(=O)c1sc2ncccc2c1OCc1ccc(Cl)cc1,-5,·,-2,-2,0,-1
COc1ccc(/C=N/NC(=O)c2cccnc2)cc1O,-5,0,37*,-3,0,-1
CCC/C(=C1/c2ccccc2C(=O)N1c1ccccc1)c1ccc2c(c1)OCCO2,115*,-1,-1,-7,-1,-1
CCOc1ccc(Br)cc1S(=O)(=O)Nc1ccc(C(=O)OCC(=O)N(C)c2ccccc2)cc1,·,·,0,2,0,-1
SMILES,Statin myotox sup,S100A4 MyoIIA,CAL PDZ FP-1,dFosB activator,CDK5 p35 inh,CAL PDZ FP-2
COCCn1c(-c2ccccc2F)n[nH]c1=S,137*,·,-3,-5,0,-1
CCOC(=O)c1cnn(-c2ccccc2)c1NC(=O)CN1CCCCC1,11,2,34*,0,0,1
C[C@H](CO)N1C[C@H](C)[C@@H](CN(C)Cc2ccc(-c3ccccc3)cc2)Oc2ccc(NC(=O)Cn3cnnn3)cc2CC1=O,89*,-12,·,·,·,·
Cc1cc(C(=O)Nc2cccc3c2O[C@@H](CN(C)C(=O)Nc2ccc(C(F)(F)F)cc2)[C@@H](C)CN([C@@H](C)CO)C3=O)n(C)n1,-39,4,·,·,·,·
COC(=O)Cn1cc(C(=O)OC)c2ccccc21,98*,·,-3,5,-1,-1
COc1ccc(S(=O)(=O)N(CCCN2CCOCC2)Cc2ccc(OC)c(OC)c2)cc1,94*,·,0,-14,0,-1
Cc1nnsc1C(=O)Nc1cccc(Cl)c1,4,9,74*,3,0,-1
NC1=NC(=Nc2ccccc2)c2ccccc21,134*,·,15,-2,1,-2
CC(=O)c1cccc(CN2CCN(CCc3ccccc3)C(CCO)C2)c1 (stereo unspecified),·,-4,63*,-2,-1,-1
COc1cc(/C=C2/SC(=S)N(C)C2=O)ccc1OC(=O)c1ccco1,·,1,-7,-3,1,-4
N#C/C(=C\c1cc2ccccc2nc1N1CCCCC1)C(N)=O,·,0,1,-7,-1,-2
C(=C\c1nccc2c1[nH]c1ccccc12)/c1ccccc1,-38,-2,7,42*,-1,-2
CC(C)n1cc(/C=N/Nc2ccc(C(=O)O)cc2)c2ccccc21,-104,-7,71*,-4,-1,0
O=C(O)CCCCCN1C(=O)/C(=C\c2ccc(-c3ccc(Cl)cc3)o2)SC1=S,133*,-12,-2,-5,2,-1
Cc1ccc(C(=O)c2c3ccccc3[n+]([O-])n2CCC(=O)O)cc1,80*,-3,-1,11,1,0
CCCNC(=O)c1c(N)n(-c2cccc(OC)c2)c2nc3ccccc3nc12,106*,2,-2,-13,0,-1
COc1ccc(-c2nn(-c3ccccc3)cc2/C=N/O)cc1OC,·,2,-1,-4,4,-2
COc1cc(NC(=O)c2c(F)c(F)c(F)c(F)c2F)c(OC)cc1Cl,7,·,·,4,0,0
C[C@H](CO)N1C[C@H](C)[C@@H](CN(C)Cc2ccc(C(F)(F)F)cc2)Oc2ccc(NC(=O)CCCCCC(=O)Nc3ccccc3N)cc2CC1=O,106*,-9,·,·,·,·
Cc1cc(C)c(S(=O)(=O)Nc2ccc3[nH]c(=O)[nH]c3c2)c(C)c1,·,-7,30,-14,0,-2
COc1cc(OC)cc(C(=O)NNC(=S)NC(=O)c2cccnc2)c1,1,2,61*,0,-1,-1
O=C(CCN1C(=O)/C(=C/c2ccc(F)cc2)SC1=S)NCCc1ccc(O)cc1,7,-4,-4,68*,0,-8
